# High-throughput results deposited in PubChem BioAssay by several laboratories.
# MC4R antag cAMP = antagonists of human melanocortin 4 receptor (MC4R); MC4R-expressing cells, MTII-stimulated cAMP, LANCE TR-FRET; actives 0.48% (n = 360,000); inhibition, % at 6.5 µM; P32245;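 active means inhibition above its plate's cutoff, the mean of tested wells on that plate plus 3 SD, cut at about 29% in these data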;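 further: 0% = Melanotan II alone and 100% = Melanotan II plus saturating MCL0020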
# Target sequence (P32245 whole entry, looked up): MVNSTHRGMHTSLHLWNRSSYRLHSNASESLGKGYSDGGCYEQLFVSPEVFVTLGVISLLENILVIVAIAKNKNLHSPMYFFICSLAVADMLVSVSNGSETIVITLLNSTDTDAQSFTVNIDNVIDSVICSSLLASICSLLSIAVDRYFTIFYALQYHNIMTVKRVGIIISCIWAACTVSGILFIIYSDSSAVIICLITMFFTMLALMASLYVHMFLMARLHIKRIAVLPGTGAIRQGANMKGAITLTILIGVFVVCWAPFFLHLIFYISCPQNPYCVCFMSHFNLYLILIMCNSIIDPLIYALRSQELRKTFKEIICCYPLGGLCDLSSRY
#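 Material: human MC4R-expressing U2OS cells. Probe or stimulus: Melanotan II challenge. Dosing: 6.5 µM single dose. Times: 30-min compound, 1-h challenge, 1-h detection, room temperature. Technique: TR-FRET with Eu-cAMP and labeled anti-cAMP, 671 nm. Replication: singlicate.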
# TAG inh = inhibitors of triacylglycerol accumulation; actives 0.66% (n = 230,000); H9c2 cells, Nile Red lipid (TAG) fluorescence; cells loaded with 200 µM oleic acid; inhibition, % at 12.5 µM;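 active means pattern-corrected inhibition of lipid staining of at least 50% with the nuclear-stain viability signal not falling by more than 50%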;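 further: 0% = DMSO wells and 100% = triacsin C control wells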
# GalR3 antag = blocks the human galanin receptor 3 | AID 651719 | inhibition, % at 3 µM | O60755 | HEK293 GalR3-CNG cAMP membrane potential fluorescence; galR3 body fused to GalR1 C-terminus | actives 0.44% (n = 360,000);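 active means inhibition above the screen-wide average plus 3 SD, cut at about 13% in these data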;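 further: forskolin and galanin both at EC90 stimulate the cells; cAMP rise reported by CNG channel membrane potential dye signal; 0% = forskolin plus galanin with DMSO and 100% = forskolin alone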
# Target sequence (O60755 1-299 limits assumed): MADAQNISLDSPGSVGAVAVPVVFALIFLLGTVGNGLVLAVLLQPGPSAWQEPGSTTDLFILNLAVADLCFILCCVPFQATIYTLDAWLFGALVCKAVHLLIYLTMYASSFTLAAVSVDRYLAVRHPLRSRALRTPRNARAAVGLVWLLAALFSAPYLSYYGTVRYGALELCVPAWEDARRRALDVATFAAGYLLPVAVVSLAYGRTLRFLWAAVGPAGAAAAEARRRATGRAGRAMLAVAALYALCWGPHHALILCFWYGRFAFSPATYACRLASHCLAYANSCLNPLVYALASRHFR
# Calb FLC = C. albicans growth modulation with fluconazole; C. albicans CaCi-2 + fluconazole, Alamar Blue growth, 48 h; growth inhibition, % (no concentration beside the values); actives 0.57% (n = 300,000); AID 1979;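 active means growth inhibition above about 58% in most replicates, limit read from the data, passing the limit was not always enough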;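 further: all wells also contain fluconazole at 8 µg/ml as a sub-toxic cotreatment; 0% = median of DMSO wells and 100% = median of geldanamycin control wells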
# Efflux pump mplx = inhibitors of Candida antifungal efflux pumps expressed in yeast | S. cerevisiae Candida pump triplex, Nile Red efflux | inhibition, % at 10 µM | actives 0.44% (n = 330,000) | AID 485275;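 active means plate passing quality check with inhibition over a set limit, or well fluorescence over plate mean plus 4 SD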;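 further: Nile Red retained in pooled yeast measured as flow cytometry median fluorescence; 0% = buffer negative control and 100% = Enniatin B positive control; higher means more Nile Red kept so more efflux inhibition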
# MC4R barr agon = activates human MC4R beta-arrestin recruitment; P32245; U2OS MC4R beta-arrestin complementation, luminescence; percent of melanotan II response, DMSO zero; activation, % at 8.9 µM; actives 0.98% (n = 360,000); AID 540308;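 active means activation above a per-plate cutoff, the mean activation of sample wells on that plate plus 3 SD, cut at about 8% in these data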
# TAG conf = triacylglycerol accumulation inhibition, confirmation; shares compounds with TAG inh; actives 71% (n = 990); H9c2 lipid accumulation, Nile Red fluorescence; cells loaded with 200 µM oleic acid; inhibition, % at 12.5 µM;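 active means mean inhibition across replicates of 40% or more; inactive means mean inhibition below 40%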;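 further: plate controls were DMSO only wells for no effect and Triacsin C treated wells for full effect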
# The depositor's hits bear a star; x = no result given; ! = repeats disagree. Sampled rows, rich in hits. Any-hit rate of the full collection: about 2.9%.
SMILES,MC4R antag cAMP,TAG inh,GalR3 antag,Calb FLC,Efflux pump mplx,MC4R barr agon,TAG conf
CCN(CC)CCN(C(=O)c1ccc([N+](=O)[O-])cc1)c1nc2ccc(OC)cc2s1,12,5,-6,-11,0,-1,x
OCCN1CCN(CC(O)COc2ccc(C34CC5CC(CC(C5)C3)C4)cc2)CC1 (stereo not given),4,63*,-8,25,0,5,37
COc1ccc(N2C(=O)C3CC(C)=C(C)CC3C2=O)c(OC)c1 (stereo not given),2,2,-3,13,0,2,x
C[C@@H]1CN([C@H](C)CO)C(=O)c2c(c3ccccc3n2C)-c2ccccc2CO[C@H]1CN(C)Cc1ccc(-c2ccccc2)cc1,19,84*,-4,x,x,1,53*
COc1ccc(OC)c(Nc2nc(-c3sc(NC(=O)CC(C)C)nc3C)cs2)c1,11,58*,-6,22,0,-1,65*
Cc1cc(=O)[nH]c(N/N=C/c2c(C)nn(-c3ccccc3)c2Cl)n1,22,15,4,17,0,1,x
CCOc1ccc2nc(NC(=O)CN3CCC(n4nnc5cc(F)ccc54)CC3)sc2c1,10,58*,-1,37,0,0,43*
O=c1cc(-c2ccccc2)[nH]c2ccccc12,-14,66*,1,5,0,-3,49*
CCOC(=O)c1[nH]c(C)c(C(=O)OC(C)C(=O)Nc2ncc(Cl)cc2Cl)c1C (stereo not given),0,57*,0,0,0,-1,39
O=C(Nc1ccncc1)C1CCCN(S(=O)(=O)c2cccc3cccnc23)C1 (stereo not given),-7,60*,0,8,0,1,41*
COc1ccc(NC2=C(Cl)C(=O)N(c3ccccc3)C2=O)c(OC)c1,0,x,-3,-7,0,0,x
CCN(CC(=O)Nc1c(F)cccc1F)C(=O)c1cccc(S(=O)(=O)N2CCCc3ccccc32)c1,3,-20,-4,x,x,-1,x
C[C@H]1CN([C@@H](C)CO)C(=O)CCCn2cc(nn2)CO[C@@H]1CN(C)S(=O)(=O)c1ccc(F)cc1,x,x,-6,x,x,x,x
Cc1cc(N2CCN(Cc3cn(C)nc3-c3cccc(Cl)c3)CC2)cc(C)n1,2,71*,-7,17,0,-4,77*
C=CC[C@@H](CC(=O)N[C@@H](CO)Cc1ccccc1)C(=O)N[C@H](COC(=O)[C@@H](CC=C)Cc1ccc(F)cc1)C(C)(C)C,2,22,-4,x,0,-2,x
CC(=O)c1cn(CC(=O)Nc2ccccc2F)c2ccccc12,5,x,-7,3,0,-1,x
CC(C)(C)NC(=O)C(c1ccc(-c2ccccc2)cc1)N(C[C@H]1CC[C@@H]([C@@H]2CC[C@H](CO)O2)O1)C(=O)c1ccc2ccccc2c1 (stereo not given in full),5,65*,-6,x,0,-1,82*
Cc1c(C(=O)OCC(C)C)[nH]c2c1C(=O)CC(c1cccs1)C2 (stereo not given),-15,64*,-7,11,0,-1,50*
COc1ccc(-c2cn(Cc3ccc([N+](=O)[O-])cc3)nn2)cc1,-1,-18,1,16,0,-2,x
CC(=O)c1cccc(NC(=O)c2ccc3ccccc3c2)c1,4,x,-2,-7,0,0,x
CCCOc1ccc(F)cc1-c1cc(C(=O)NCc2cc(OC)cc(OC)c2)[nH]n1,-1,54*,-4,x,x,0,50*
O=C(CC1N=C2c3ccccc3N=C(SCc3ccc(F)cc3)N2C1=O)NCc1ccco1 (stereo not given),13,1,6,-4,0,2,x
C[C@H](O)[C@@H]1CN2CCc3c([nH]c4ccc(-c5ccc6c(c5)OCO6)cc34)[C@@H]2C[C@@H]1N(C)C(=O)Nc1cc(Cl)cc(Cl)c1,2,70*,-7,x,x,-1,89*
COc1ccc(CCC(=O)Nc2ccc(OC)c(S(=O)(=O)N3CCCCC3)c2)cc1OC,14,-6,-3,x,0,0,x
O=C(O)CC1(CC(=O)Nc2cc(C(F)(F)F)cc(C(F)(F)F)c2)CCCCC1,23,94*,-3,4,0,0,-10
SMILES,MC4R antag cAMP,TAG inh,GalR3 antag,Calb FLC,Efflux pump mplx,MC4R barr agon,TAG conf
COc1cc(NC(=O)c2nccn2C)cc(C(=O)Nc2cccc(C(F)(F)F)c2)c1,7,107*,-6,-14,0,4,26
CC1Oc2ccc(C#N)cc2N(Cc2cccc(F)c2)C1=O (stereo not given),9,5,0,x,x,-2,x
CC(C)C[C@H]1COc2cc(Br)ccc2S(=O)(=O)N1Cc1ccc(Cl)cc1,x,x,-2,x,x,x,x
Cc1c(N=C2SCC(=O)N2/N=C/c2ccccc2Cl)c(=O)n(-c2ccccc2)n1C,-2,10,-4,0,0,0,x
CC1(C)CCCN(Cc2c(O)ccc3c(=O)c(-c4nc5ccccc5s4)c(N)oc23)C1,13,55*,4,-5,0,0,68*
COc1ccc(NS(=O)(=O)c2cccc(C(=O)NNC(=O)c3cc(C)oc3C)c2)cc1,19,x,-5,2,0,-1,x
COc1ccc(NC(=O)C2Cc3c(-c4cccc(C(C)=O)c4)ccnc3O2)cc1 (stereo not given),-20,54*,0,x,x,-2,38
Cc1ccc2[nH]c(O)c(N=NC(N)=S)c2c1,-34,4,-2,6,1,-2,x
COc1ccc(NS(=O)(=O)c2cc(C)ccc2NC(=O)c2cc(C)oc2C)cc1,-22,62*,-7,9,0,-1,79*
CC(=O)Nc1ccc(-c2ccnc3c2CC(C(=O)NCc2cccc(Cl)c2)O3)cc1 (stereo not given),-20,58*,4,x,x,0,63*
CSc1cc(-c2ccccc2)n(Cc2c(Cl)cccc2Cl)c(=O)c1C#N,0,58*,7,-6,0,-1,68*
O=C1c2ccc([N+](=O)[O-])cc2C(=O)N1c1ccc(Cl)cn1,-3,0,-3,-3,0,-1,x
CCOc1ccc(-c2nnc3ccc(SCC(=O)N4CCCCC4)nn23)cc1,0,3,1,-3,0,-2,x
